# Test results reported in paper PMC8963331 (Toxicological Sciences, 2022).
# Entries after “also recorded” stand apart in the source; their conditions may differ.
# Legend:
# [1] = Exposure comparisons stated jointly for several nonclinical species; assay type: in vivo, rat, dog, rabbit
# [2] = Rat repeat-dose toxicity studies: plasma toxicokinetics; assay type: in vivo; settings: for AUC(0-t) / Cmax: plasma, po; for AUC(0-t) / Cmax / Mean Cave: last day of dosing; for Cmax: Mean Cmax
# [3] = Rat fertility and early embryonic development; assay type: in vivo; settings: both, Sprague-Dawley (Crl:CD), rat, in vivo, oral
# [4] = system: Crl:CD Sprague Dawley (SD) rats; experiment: Rat fertility and early embryonic development; assay type: in vivo; settings: for Fertility index / Mating index / Pregnancy rate / Females mated: rat FEED; for Females mated: 22 females paired
# [5] = system: JAK1, JAK2, JAK3, and TYK2; experiment: Human cellular JAK IC50; assay type: cell-based; settings: corrected with human plasma protein binding of 85.4%
# [6] = system: Time-mated female rats; experiment: Rat embryo–fetal development; assay type: in vivo; settings: for Corpora lutea (mean ± SD) / Implantation sites (mean ± SD) / Preimplantation loss (mean ± SD) / Total resorptions (mean ± SD) / Females with live fetuses / Pregnant females: rat EFD; for Females with live fetuses / Pregnant females: 22 total females
# Outline: (§1)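 Time-mated female Crl:CD Sprague Dawley rats, 10–12 weeks old at dosing start, gavaged daily (10 ml/kg) with 0 (vehicle), 30, 100 or 1000 mg/kg/day test compound on GDs 6–17; n = 22/group plus a toxicokinetic group. Cesarean-section counts: corpora lutea, implantation sites, preimplantation loss, resorptions. Fetuses weighed and checked for external, visceral and skeletal (Alizarin Red S, after evisceration) abnormalities. Fetal weights compared by ANCOVA/Dunnett with litter size as covariate.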
# [7] = Rat embryo–fetal development; assay type: in vivo; settings: female, rat, in vivo, oral
# Outline: as §1
# [8] = mice; 10 mg/kg oral; ref Sandborn et al., 2020; cited from earlier work
# [9] = system: Time-mated female rabbits; experiment: Rabbit embryo–fetal development; assay type: in vivo; settings: for Corpora lutea (mean ± SD) / Implantation sites (mean ± SD) / Preimplantation loss (mean ± SD) / Total resorptions (mean ± SD) / Females with live fetuses / Pregnant females: rabbit EFD; for Females with live fetuses / Pregnant females: 22 total females
# Outline: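 Time-mated female rabbits, 6–8 months old at dosing start, gavaged daily (10 ml/kg) with vehicle or 10, 30 or 60 mg/kg/day test compound over GDs 7–19; n = 22/group plus a toxicokinetic group. Cesarean-section endpoints: corpora lutea, implantation sites, preimplantation loss, resorptions. Fetuses weighed and examined externally, viscerally and, after evisceration and Alizarin Red S staining, skeletally. Fetal weights analysed by ANCOVA with Dunnett's test, litter size as covariate.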
# [10] = system: mouse colitis model; settings: ref Sandborn et al., 2020; cited from earlier work
smiles,measurement,setting,value
"Cc1cc(Nc2cc3ncccc3c(N[C@@H]3C[C@H]4CC[C@@H](C3)N4CCC#N)n2)n[nH]1 [izencitinib, Izencitinib]",nonclinical:clinical systemic exposure (AUC) ratio at the NOAEL dose,"[1]; rat and dog general toxicity studies, each study, vs human 300 mg QD",6- to 18 fold
same,fetal exposure,[1]; rat and rabbit EFD studies,negligible
same,maternal plasma Cave:JAK IC50 ratio,[1]; rat and rabbit EFD studies,2–6 ×
same,Cave:uncorrected IC50 ratio,"[1]; rat and rabbit EFD, highest dose tested",≥ 2 ×
same,AUC(0-t),"[2]; female, Sprague-Dawley (Crl:CD), rat, 30 mg/kg/day, Mean AUC0–24, rat female, 30 mg/kg/day oral, 26 weeks",16.7 ng·h/mL
same,Cmax,"[2]; female, Sprague-Dawley (Crl:CD), rat, 30 mg/kg/day, rat female, 30 mg/kg/day oral, 26 weeks",6.02 ng/mL
same,AUC(0-t),"[2]; female, Sprague-Dawley (Crl:CD), rat, 100 mg/kg/day, Mean AUC0–24, rat female, 100 mg/kg/day oral, 26 weeks",127 ng·h/mL
same,Cmax,"[2]; female, Sprague-Dawley (Crl:CD), rat, 100 mg/kg/day, rat female, 100 mg/kg/day oral, 26 weeks",32.5 ng/mL
same,AUC(0-t),"[2]; female, Sprague-Dawley (Crl:CD), rat, 1000 mg/kg/day, Mean AUC0–24, rat female, 1000 mg/kg/day oral, 26 weeks",453 ng·h/mL
same,Cmax,"[2]; female, Sprague-Dawley (Crl:CD), rat, 1000 mg/kg/day, rat female, 1000 mg/kg/day oral, 26 weeks",96.3 ng/mL
same,AUC(0-t),"[2]; female, Sprague-Dawley, rat, 30 mg/kg/day, Mean AUC0–24, rat female, 30 mg/kg/day oral, 4 weeks",25.7 ng·h/mL
same,AUC(0-t),"[2]; female, Sprague-Dawley, rat, 30 mg/kg/day, Mean AUC0–24, rat female, 30 mg/kg/day oral, 13 weeks",54.6 ng·h/mL
same,AUC(0-t),"[2]; female, Sprague-Dawley, rat, 100 mg/kg/day, Mean AUC0–24, rat female, 100 mg/kg/day oral, 4 weeks",70.5 ng·h/mL
same,AUC(0-t),"[2]; female, Sprague-Dawley, rat, 100 mg/kg/day, Mean AUC0–24, rat female, 100 mg/kg/day oral, 13 weeks",227 ng·h/mL
same,AUC(0-t),"[2]; female, Sprague-Dawley, rat, 1000 mg/kg/day, Mean AUC0–24, rat female, 1000 mg/kg/day oral, 4 weeks",384 ng·h/mL
same,AUC(0-t),"[2]; male, Sprague-Dawley (Crl:CD), rat, 30 mg/kg/day, Mean AUC0–24, rat male, 30 mg/kg/day oral, 26 weeks",34.6 ng·h/mL
same,Cmax,"[2]; male, Sprague-Dawley (Crl:CD), rat, 30 mg/kg/day, rat male, 30 mg/kg/day oral, 26 weeks",4.52 ng/mL
same,AUC(0-t),"[2]; male, Sprague-Dawley (Crl:CD), rat, 100 mg/kg/day, Mean AUC0–24, rat male, 100 mg/kg/day oral, 26 weeks",95.7 ng·h/mL
same,Cmax,"[2]; male, Sprague-Dawley (Crl:CD), rat, 100 mg/kg/day, rat male, 100 mg/kg/day oral, 26 weeks",15.8 ng/mL
same,AUC(0-t),"[2]; male, Sprague-Dawley (Crl:CD), rat, 1000 mg/kg/day, Mean AUC0–24, rat male, 1000 mg/kg/day oral, 26 weeks",384 ng·h/mL
same,Cmax,"[2]; male, Sprague-Dawley (Crl:CD), rat, 1000 mg/kg/day, rat male, 1000 mg/kg/day oral, 26 weeks",60.6 ng/mL
same,AUC(0-t),"[2]; male, Sprague-Dawley, rat, 30 mg/kg/day, Mean AUC0–24, rat male, 30 mg/kg/day oral, 4 weeks",23.4 ng·h/mL
same,AUC(0-t),"[2]; male, Sprague-Dawley, rat, 30 mg/kg/day, Mean AUC0–24, rat male, 30 mg/kg/day oral, 13 weeks",58.2 ng·h/mL
same,AUC(0-t),"[2]; male, Sprague-Dawley, rat, 100 mg/kg/day, Mean AUC0–24, rat male, 100 mg/kg/day oral, 4 weeks",71.3 ng·h/mL
same,AUC(0-t),"[2]; male, Sprague-Dawley, rat, 100 mg/kg/day, Mean AUC0–24, rat male, 100 mg/kg/day oral, 13 weeks",131 ng·h/mL
same,AUC(0-t),"[2]; male, Sprague-Dawley, rat, 1000 mg/kg/day, Mean AUC0–24, rat male, 1000 mg/kg/day oral, 4 weeks",335 ng·h/mL
same,AUC(0-t),"[2]; male, Sprague-Dawley, rat, 1000 mg/kg/day, Mean AUC0–24, rat male, 1000 mg/kg/day oral, 13 weeks",452 ng·h/mL
same,nonclinical:clinical systemic AUC margin at the NOAEL,"[2]; rat 26-week study, 1000 mg/kg/day, vs human 300 mg QD",8 fold
same,Mean Cave,"[2]; rat female, 30 mg/kg/day oral, 4 weeks",1.07 ng/mL
same,Mean Cave,"[2]; rat female, 30 mg/kg/day oral, 13 weeks",2.28 ng/mL
same,Mean Cave,"[2]; rat female, 30 mg/kg/day oral, 26 weeks",0.700 ng/mL
same,Mean Cave,"[2]; rat female, 100 mg/kg/day oral, 4 weeks",2.94 ng/mL
same,Mean Cave,"[2]; rat female, 100 mg/kg/day oral, 13 weeks",9.46 ng/mL
same,Mean Cave,"[2]; rat female, 100 mg/kg/day oral, 26 weeks",5.29 ng/mL
same,Mean Cave,"[2]; rat female, 1000 mg/kg/day oral, 4 weeks",16.0 ng/mL
same,Mean Cave,"[2]; rat female, 1000 mg/kg/day oral, 13 weeks",63.8 ng/mL
same,Mean Cave,"[2]; rat female, 1000 mg/kg/day oral, 26 weeks",18.9 ng/mL
same,Mean Cave,"[2]; rat male, 30 mg/kg/day oral, 4 weeks",0.975 ng/mL
same,Mean Cave,"[2]; rat male, 30 mg/kg/day oral, 13 weeks",2.43 ng/mL
same,Mean Cave,"[2]; rat male, 30 mg/kg/day oral, 26 weeks",1.44 ng/mL
same,Mean Cave,"[2]; rat male, 100 mg/kg/day oral, 4 weeks",2.97 ng/mL
same,Mean Cave,"[2]; rat male, 100 mg/kg/day oral, 13 weeks",5.46 ng/mL
same,Mean Cave,"[2]; rat male, 100 mg/kg/day oral, 26 weeks",3.99 ng/mL
same,Mean Cave,"[2]; rat male, 1000 mg/kg/day oral, 4 weeks",14.0 ng/mL
same,Mean Cave,"[2]; rat male, 1000 mg/kg/day oral, 13 weeks",18.8 ng/mL
same,Mean Cave,"[2]; rat male, 1000 mg/kg/day oral, 26 weeks",16.0 ng/mL
same,plasma Cave:protein-corrected JAK IC50 ratio,"[2]; rat, 30 mg/kg/day",< 1 ×
same,plasma Cave:uncorrected JAK IC50 ratio,"[2]; rat, 30 mg/kg/day",< 1 ×
same,plasma concentrations versus uncorrected human JAK IC50 threshold,"[2]; rat, 100 mg/kg/day",only briefly rose above
same,plasma Cave:protein-corrected JAK IC50 ratio,"[2]; rat, 1000 mg/kg/day",< 1
same,plasma Cave:uncorrected JAK IC50 ratio,"[2]; rat, 1000 mg/kg/day",1–3 ×
same,NOAEL,[3],1000 mg/kg/day
same,Fertility index,[4]; 30 mg/kg/day oral,90.9%
same,Mating index,[4]; 30 mg/kg/day oral,100.0%
same,Pregnancy rate,[4]; 30 mg/kg/day oral,90.9%
same,Females mated,[4]; 30 mg/kg/day oral,22 n
same,Females mated,[4]; 100 mg/kg/day oral,21 n
same,Fertility index,[4]; 1000 mg/kg/day oral,95.2%
same,Mating index,[4]; 1000 mg/kg/day oral,95.5%
same,Pregnancy rate,[4]; 1000 mg/kg/day oral,90.9%
same,Females mated,[4]; 1000 mg/kg/day oral,21 n
same,effect on male or female fertility,"[4]; rat, up to 1000 mg/kg/day",did not affect; also recorded: No effects
same,"human cellular JAK IC50 range, human plasma protein binding corrected",[5],0.08718 to 0.5501 µg/mL
same,Corpora lutea (mean ± SD),[6]; 30 mg/kg/day oral GDs 6–17,14 ± 2.0
same,Implantation sites (mean ± SD),[6]; 30 mg/kg/day oral GDs 6–17,14 ± 2.0
same,Preimplantation loss (mean ± SD),[6]; 30 mg/kg/day oral GDs 6–17,1.0 ± 0.9
same,Total resorptions (mean ± SD),[6]; 30 mg/kg/day oral GDs 6–17,0 ± 0.6
same,Females with live fetuses,[6]; 30 mg/kg/day oral GDs 6–17,22
same,Pregnant females,[6]; 30 mg/kg/day oral GDs 6–17,22
same,Corpora lutea (mean ± SD),[6]; 100 mg/kg/day oral GDs 6–17,14 ± 2.3
same,Implantation sites (mean ± SD),[6]; 100 mg/kg/day oral GDs 6–17,13 ± 1.8
same,Preimplantation loss (mean ± SD),[6]; 100 mg/kg/day oral GDs 6–17,1.0 ± 1.2
same,Total resorptions (mean ± SD),[6]; 100 mg/kg/day oral GDs 6–17,0 ± 0.7
same,Females with live fetuses,[6]; 100 mg/kg/day oral GDs 6–17,22
same,Pregnant females,[6]; 100 mg/kg/day oral GDs 6–17,22
same,Corpora lutea (mean ± SD),[6]; 1000 mg/kg/day oral GDs 6–17,14 ± 1.7
same,Implantation sites (mean ± SD),[6]; 1000 mg/kg/day oral GDs 6–17,13 ± 1.9
same,Preimplantation loss (mean ± SD),[6]; 1000 mg/kg/day oral GDs 6–17,1.0 ± 1.0
same,Total resorptions (mean ± SD),[6]; 1000 mg/kg/day oral GDs 6–17,0 ± 1.1
same,Females with live fetuses,[6]; 1000 mg/kg/day oral GDs 6–17,22
same,Pregnant females,[6]; 1000 mg/kg/day oral GDs 6–17,22
same,effects on cesarean section parameters,"[6]; rat, all doses",no effects
same,"fetal external, visceral, or skeletal malformations","[6]; rat, all doses",no observations
same,NOAEL,[7],1000 mg/kg/day
same,colon:plasma AUC ratio,[8],3883
same,effects on fetal parameters,[9]; rabbit,no effects
same,Corpora lutea (mean ± SD),[9]; 10 mg/kg/day oral GDs 7–19,10 ± 1.7
same,Implantation sites (mean ± SD),[9]; 10 mg/kg/day oral GDs 7–19,10 ± 1.6
same,Preimplantation loss (mean ± SD),[9]; 10 mg/kg/day oral GDs 7–19,1.0 ± 0.8
same,Total resorptions (mean ± SD),[9]; 10 mg/kg/day oral GDs 7–19,0 ± 0.4
same,Females with live fetuses,[9]; 10 mg/kg/day oral GDs 7–19,20
same,Pregnant females,[9]; 10 mg/kg/day oral GDs 7–19,22
same,Corpora lutea (mean ± SD),[9]; 30 mg/kg/day oral GDs 7–19,11 ± 2.0
same,Implantation sites (mean ± SD),[9]; 30 mg/kg/day oral GDs 7–19,10 ± 1.9
same,Preimplantation loss (mean ± SD),[9]; 30 mg/kg/day oral GDs 7–19,1.0 ± 0.9
same,Total resorptions (mean ± SD),[9]; 30 mg/kg/day oral GDs 7–19,0 ± 0.4
same,Females with live fetuses,[9]; 30 mg/kg/day oral GDs 7–19,21
same,Pregnant females,[9]; 30 mg/kg/day oral GDs 7–19,21
same,Corpora lutea (mean ± SD),[9]; 60 mg/kg/day oral GDs 7–19,11 ± 2.3
same,Implantation sites (mean ± SD),[9]; 60 mg/kg/day oral GDs 7–19,10 ± 2.8
same,Preimplantation loss (mean ± SD),[9]; 60 mg/kg/day oral GDs 7–19,1.0 ± 1.5
same,Total resorptions (mean ± SD),[9]; 60 mg/kg/day oral GDs 7–19,1 ± 1.6
same,Females with live fetuses,[9]; 60 mg/kg/day oral GDs 7–19,21
same,Pregnant females,[9]; 60 mg/kg/day oral GDs 7–19,22
same,effects on cesarean section parameters,"[9]; rabbit, any dose",no adverse effects
same,tolerability,"[9]; rabbit, up to 60 mg/kg/day",well tolerated
same,JAK inhibitor-associated splenic natural killer (NK) cell reductions,[10],spared
